Laboratory results reported in PMC2987701 (Bioorganic & medicinal chemistry letters, 2010).
“Also recorded” adds a separate entry of the source.

Columns and labels:
[1] = test system: H69AR small cell lung tumor cell; assay: Cell-based viability study, tumor cell growth; set-up: species or system human; conditions: concentration of 10 μM; note [21]
[2] = molecular target: T1, GST-Bfl-1 (Homo sapiens, UniProt Q16548); assay: High-throughput fluorescence polarization; format: binding; conditions: result in words
T1 sequence (Q16548 1-175): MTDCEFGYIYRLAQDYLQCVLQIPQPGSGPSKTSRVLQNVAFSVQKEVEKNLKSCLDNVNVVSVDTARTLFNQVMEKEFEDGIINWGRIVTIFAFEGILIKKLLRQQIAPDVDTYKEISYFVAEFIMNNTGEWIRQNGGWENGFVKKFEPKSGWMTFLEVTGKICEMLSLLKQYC

[3] = molecular target: T1, GST-Bfl-1; assay: LanthaScreen TR-FRET assay, FITC-Bid BH3 peptide / GST-tagged protein; format: binding; conditions: result in words
How it was run: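 Test compound at 10 concentrations (2-fold serial dilution, 10% DMSO), in duplicate wells. Preincubated 1 h at 4 °C with GST-Bfl-1 (7.4 nM working solution, Bis-Tris pH 7.0 buffer). Then FITC-Bid (5.6 nM) plus Tb-antibody (2.5 nM) working solution added, 4 h at room temperature in the dark. Read in time-resolved mode: excitation 340 nm, 0.1 ms delay, 1 ms integration, 5 reads averaged. Signal is the 520/490 nm ratio. Controls were buffer without protein and DMSO.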

[4] = test system: mammalian cell line; assay: Cell viability in a mammalian cell line; format: cell-based; conditions: note [21]

**Q.** How did the “Inhibition of human H69AR small cell lung tumor cell growth” value [1] turn out when `CN1CCN(C2=C(Cl)C(=O)N(c3ccc(Cl)c(Cl)c3)C2=O)CC1` [Compound 1] was run?
**A.** The value was “inhibition of human H69AR small cell lung tumor cell growth was observed”.

**Q.** And the “Potency of Bfl-1 inhibition in words (FP / assay not specified)” value [2]?
**A.** Its value is “submicromolar potency”.

**Q.** What about the “Potency of Bfl-1 inhibition in words (TR-FRET)” value [3] of the same molecule?
**A.** Its value is “submicromolar potency”.

**Q.** How did the “Effect on cell viability in a mammalian cell line” value ([4]; concentration not given) turn out when `CN(C)C1=C(Cl)C(=O)N(c2ccc(Cl)c(Cl)c2)C1=O` [Compound 21] was run?
**A.** The value was “not inhibitory to cell viability”.

**Q.** What about the “Potency of Bfl-1 inhibition in words (FP / assay not specified)” value [2] of the same molecule?
**A.** The value was “equipotent to original hit 1; also recorded: Submicromolar”.

**Q.** `O=C1C(Cl)=C(N2CCN(CCO)CC2)C(=O)N1c1ccc(Cl)c(Cl)c1` [Compound 28] was tested. Which “Potency of Bfl-1 inhibition in words (FP / assay not specified)” value [2] did it give?
**A.** Its value is “Submicromolar”.

**Q.** How did the “Effect on cell viability” value ([4]; 15 μg/mL) turn out when `O=C1C(Cl)=C(N2CCCCC2)C(=O)N1c1ccc(Cl)c(Cl)c1` [Compound 19] was run?
**A.** The value was “decreased cell viability”.

**Q.** How did the “Potency of Bfl-1 inhibition in words (FP / assay not specified)” value [2] turn out when `O=C1C(Cl)=C(N2CCOCC2)C(=O)N1c1ccc(Cl)c(Cl)c1` [Compound 22] was run?
**A.** Its value is “equipotent to original hit 1; also recorded: Submicromolar”.

**Q.** For `O=C1C(Cl)=C(N2CCN(C/C=C/c3ccccc3)CC2)C(=O)N1c1ccc(Cl)c(Cl)c1` [Compound 38], which “Potency of Bfl-1 inhibition in words (FP / assay not specified)” value [2] is on record?
**A.** Its value is “Submicromolar”.

**Q.** Which “Potency of Bfl-1 inhibition in words (FP / assay not specified)” value [2] does the source give for `C[C@@H]1CN(C2=C(Cl)C(=O)N(c3ccc(Cl)c(Cl)c3)C2=O)CCN1` [Compound 24] here?
**A.** The value was “equipotent to original hit 1; also recorded: Submicromolar”.

**Q.** How did the “Potency of Bfl-1 inhibition in words (FP / assay not specified)” value [2] turn out when `O=C1C(Cl)=C(N2CCN(CCOCCO)CC2)C(=O)N1c1ccc(Cl)c(Cl)c1` [Compound 29] was run?
**A.** The value was “Submicromolar”.
